Laboratory results taken from ChEMBL document CHEMBL3612021, “Structure-kinetics relationships of Capadenoson derivatives as adenosine A1 receptor agonists” (Eur J Med Chem, 2015).

Tests used:
[1] = biological target: T1, Adenosine receptor A1 (Homo sapiens) (UniProt P30542); test: Displacement of [3H]DPCPX from human adenosine A1 receptor expressed in CHO cell membranes assessed as kinetic rate index by measuring ratio of binding at earlier and later time points by competition association assay
T1 sequence (whole entry): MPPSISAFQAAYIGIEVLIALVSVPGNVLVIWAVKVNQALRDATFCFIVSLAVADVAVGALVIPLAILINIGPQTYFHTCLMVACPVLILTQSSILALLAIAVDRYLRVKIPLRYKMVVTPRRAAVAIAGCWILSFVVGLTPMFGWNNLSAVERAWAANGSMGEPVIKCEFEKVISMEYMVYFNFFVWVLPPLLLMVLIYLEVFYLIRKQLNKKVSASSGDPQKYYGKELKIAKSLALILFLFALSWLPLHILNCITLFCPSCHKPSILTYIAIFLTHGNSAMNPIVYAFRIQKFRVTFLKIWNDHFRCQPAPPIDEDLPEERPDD
In short: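 Dual-point competition association assay with [3H]DPCPX on CHO membranes stably expressing hA1. Specific binding is read at two time points in the presence of the test ligand. KRI is the ratio of binding at the earlier to the later time point (n = 2; both values reported).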

[2] = biological target: Adenosine receptor A2a (Homo sapiens) (UniProt P29274); test: Displacement of [3H]ZM241385 from human adenosine A2A receptor expressed in HEK293 cell membranes at 1 uM by competition association assay
[3] = biological target: T2, Adenosine receptor A2b (Homo sapiens) (UniProt P29275); test: Displacement of [3H]PSB603 from human adenosine A2B receptor expressed in CHO cell membranes at 1 uM by competition association assay
T2 sequence (whole entry): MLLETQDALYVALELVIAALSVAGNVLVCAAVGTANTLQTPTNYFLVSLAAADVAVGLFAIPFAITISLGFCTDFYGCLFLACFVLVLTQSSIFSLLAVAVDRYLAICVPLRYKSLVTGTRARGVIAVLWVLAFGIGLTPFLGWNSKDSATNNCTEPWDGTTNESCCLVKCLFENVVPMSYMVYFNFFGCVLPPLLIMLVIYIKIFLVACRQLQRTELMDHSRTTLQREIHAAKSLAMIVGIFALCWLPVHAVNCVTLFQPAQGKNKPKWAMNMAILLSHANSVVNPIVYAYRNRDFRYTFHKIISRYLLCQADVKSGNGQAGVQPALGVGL
In short: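 Single-point test at 1 µM measuring percent displacement of specific [3H]PSB603 binding on CHO membranes stably expressing human A2B receptors.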

[4] = biological target: T3, Adenosine receptor A3 (Homo sapiens) (UniProt P0DMS8); test: Displacement of [3H]PSB11 from human adenosine A3 receptor expressed in CHO cell membranes at 1 uM by competition association assay
T3 sequence (whole entry): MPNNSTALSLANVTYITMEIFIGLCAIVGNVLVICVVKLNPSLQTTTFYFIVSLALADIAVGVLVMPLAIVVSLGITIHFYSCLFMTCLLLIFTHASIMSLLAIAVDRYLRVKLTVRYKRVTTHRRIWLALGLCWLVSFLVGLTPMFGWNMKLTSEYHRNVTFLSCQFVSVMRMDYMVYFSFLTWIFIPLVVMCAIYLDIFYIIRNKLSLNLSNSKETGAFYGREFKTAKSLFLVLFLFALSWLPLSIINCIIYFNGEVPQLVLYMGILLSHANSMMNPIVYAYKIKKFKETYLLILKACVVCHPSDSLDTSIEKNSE
In short: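 Single-point screen at 1 µM measuring displacement of specific [3H]PSB11 binding on CHO cell membranes stably expressing human A3 receptors.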

Adenosine receptor A1 = biological target: T4, Adenosine receptor A1 (Homo sapiens, UniProt P30542); test: Agonist activity at human adenosine A1 receptor expressed in CHO cell membranes by [35S]GTPgammaS binding assay; type: functional
T4 sequence (P30542 whole entry): T1 sequence (whole entry)
In short: (§1)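 CHO-hA1 membrane homogenates (3 µg) equilibrated 30 min at 25 °C in 50 mM Tris, 100 mM NaCl, 5 mM MgCl2, 1 mM EDTA, 1 mM DTT, 0.05% BSA, pH 7.4, with 3 µM GDP, saponin and ligand over a concentration range. [35S]GTPγS then added (final 0.3 nM) and incubated 90 min at 25 °C. Filtration on GF/B, ice-cold washes, scintillation counting. n = 3.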

[5] = biological target: T1, Adenosine receptor A1 (Homo sapiens); test: Agonist activity at human adenosine A1 receptor expressed in CHO cell membranes by [35S]GTPgammaS binding assay relative to 100 uM CPA; type: functional; in short: as §1
[6] = biological target: Adenosine receptors; A1 & A3 (Homo sapiens) (UniProt P30542+P0DMS8); test: Selectivity for human adenosine A1 receptor expressed in CHO cell membranes over human adenosine A3 receptor expressed in CHO cell membrane; type: cell-based
[7] = biological target: T1, Adenosine receptor A1 (Homo sapiens); test: Displacement of [3H]DPCPX from human adenosine A1 receptor expressed in CHO cell membranes at 1 uM by competition association assay
[8] = biological target: T1, Adenosine receptor A1 (Homo sapiens); test: Displacement of [3H]DPCPX from human adenosine A1 receptor expressed in CHO cell membranes assessed as association rate constant by competition association assay
In short: (§2)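 Competition association assay on CHO cell membranes stably expressing hA1, with [3H]DPCPX as tracer. kon and koff come from these association curves (n ≥ 3, ± SEM). Residence time is shown alongside koff and corresponds to 1/koff in minutes.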

[9] = biological target: T1, Adenosine receptor A1 (Homo sapiens); test: Displacement of [3H]DPCPX from human adenosine A1 receptor expressed in CHO cell membranes assessed as dissociation rate constant by competition association assay; in short: as §2
[10] = biological target: T1, Adenosine receptor A1 (Homo sapiens); test: Displacement of [3H]DPCPX from human adenosine A1 receptor expressed in CHO cell membranes assessed as residence time by competition association assay; in short: as §2

Chain of Adenosine receptor A2a (Homo sapiens) (P29274 whole entry): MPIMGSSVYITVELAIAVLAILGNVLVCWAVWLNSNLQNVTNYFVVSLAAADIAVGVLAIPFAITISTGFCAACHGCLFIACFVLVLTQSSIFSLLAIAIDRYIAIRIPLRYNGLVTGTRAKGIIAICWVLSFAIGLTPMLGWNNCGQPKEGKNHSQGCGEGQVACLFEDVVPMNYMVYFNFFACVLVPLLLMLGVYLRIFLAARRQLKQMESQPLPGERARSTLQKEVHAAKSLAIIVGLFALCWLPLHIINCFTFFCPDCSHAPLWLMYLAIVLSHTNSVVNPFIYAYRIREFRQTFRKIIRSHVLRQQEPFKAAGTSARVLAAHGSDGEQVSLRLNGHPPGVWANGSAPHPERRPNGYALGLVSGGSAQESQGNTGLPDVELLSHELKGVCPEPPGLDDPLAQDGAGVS

COc1ccc(-c2c(C#N)c(N)nc(SCc3csc(N4CCOCC4)n3)c2C#N)cc1
Ratio [1]: 1.12
inhibition [2]: 0%
inhibition [3]: 0%
inhibition [4]: 51%
EC50 (Adenosine receptor A1): 1.9 nM
Emax [5]: 104%
Selectivity ratio [6]: > 100
inhibition [7]: > 80%

COc1ccc(-c2c(C#N)c(N)nc(SCc3csc(-c4ccccn4)n3)c2C#N)cc1
Ratio [1]: 1.08
inhibition [2]: 0%
inhibition [3]: 0%
inhibition [4]: 22%
EC50 (Adenosine receptor A1): 7.6 nM
Emax [5]: 99%
Selectivity ratio [6]: > 100
inhibition [7]: > 80%

COc1ccc(-c2c(C#N)c(N)nc(SCc3csc(-c4ccc(Cl)cc4)n3)c2C#N)cc1
Ratio [1]: 2.55
K [8]: 2.6 ×10⁶ /M/min
K [9]: 0.0076 min⁻¹
TIME [10]: 2.2 h
inhibition [2]: 5.8%
inhibition [3]: 20%
inhibition [4]: 19%
EC50 (Adenosine receptor A1): 2.9 nM
Emax [5]: 83%
Selectivity ratio [6]: > 100
inhibition [7]: > 80%

N#Cc1c(N)nc(SCc2csc(-c3ccc(Cl)cc3)n2)c(C#N)c1-c1ccc(OCCO)cc1 [CAPADENOSON]
Ratio [1]: 1.42
K [8]: 2.4 ×10⁷ /M/min
K [9]: 0.036 min⁻¹
TIME [10]: 0.463 h
inhibition [2]: 0%
inhibition [3]: 2.5%
inhibition [4]: 1.2%
EC50 (Adenosine receptor A1): 1.1 nM
Emax [5]: 97%
Selectivity ratio [6]: > 100
inhibition [7]: > 80%

COc1ccc(-c2c(C#N)c(N)nc(SCc3csc(-c4ccccc4)n3)c2C#N)cc1
Ratio [1]: 1.23
inhibition [2]: 0%
inhibition [3]: 63%
inhibition [4]: 27%
EC50 (Adenosine receptor A1): 1.9 nM
Emax [5]: 105%
Selectivity ratio [6]: > 100
inhibition [7]: > 80%
